Compounds with a hit are over-represented: about 3.1% of the library has one in this group of screens.
Hep lipid drop: hepatic lipid droplet formation modulation. AML12 mouse hepatocytes, oleate lipid droplets, BODIPY imaging. hit rate 0.4% among 240,000. inhibition, % at 6.5 µM;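 active means lipid droplet intensity inhibited by at least 50%, with more than 500 cells counted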
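Test system: AML12 mouse liver cells; schedule: overnight exposure; technique: high-content imaging of BODIPY-stained droplets and DAPI nuclei; read-out: % inhibition of corrected integrated BODIPY droplet signal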
ADAM17 inh: ADAM17 inhibition, QFRET primary screen | recombinant ADAM17, EDANS/DABCYL FRET peptide cleavage | inhibition, % at 6.95 µM | hit rate 0.83% among 370,000 | AID 720648;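 active means inhibition above the mean of compounds lying between control limits plus 3 SD, set per campaign, cut at about 8.5% in these data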;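 further: 0% = DMSO-only wells as the low control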
MPTP block: inhibitors of mitochondrial permeability transition pore; AID 602449; inhibition, % at 10 µM; isolated mouse mitochondria, Ca2+ swelling absorbance, 30 min; hit rate 1.4% among 360,000;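 active means inhibition of 50% or more, scaled per plate between neutral and stimulator controls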;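 further: 0% = DMSO wells given calcium and 100% = 1 mM EGTA wells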
aDG glyco up: alpha-DG glycosylation activation; Pro5-aDG cells, alpha-DG glycosylation AlphaScreen (IIH6); 0% Pro5, 100% B10-LARGE cell signal; activation, % at 10 µM; hit rate 0.22% among 360,000; AID 624168;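 active means activation of at least 8% versus controls, or a plate z-score of at least 8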;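 further: Pro5 are CHO cells carrying HIG-tagged alpha-DG that lacks glycosylation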
ADAM10 inh: ADAM10 inhibition, QFRET primary screen; O14672; AID 720582; recombinant ADAM10, EDANS/DABCYL FRET peptide cleavage, 3 h; hit rate 0.62% among 370,000; inhibition, % at 7 µM;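 active means inhibition above a per-campaign cutoff equal to the mean of compounds falling between control-based bounds plus 3 SD, cut at about 20% in these data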;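 further: 0% = DMSO wells while the 100% control is not disclosed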
Target sequence (O14672 214-748 limits assumed): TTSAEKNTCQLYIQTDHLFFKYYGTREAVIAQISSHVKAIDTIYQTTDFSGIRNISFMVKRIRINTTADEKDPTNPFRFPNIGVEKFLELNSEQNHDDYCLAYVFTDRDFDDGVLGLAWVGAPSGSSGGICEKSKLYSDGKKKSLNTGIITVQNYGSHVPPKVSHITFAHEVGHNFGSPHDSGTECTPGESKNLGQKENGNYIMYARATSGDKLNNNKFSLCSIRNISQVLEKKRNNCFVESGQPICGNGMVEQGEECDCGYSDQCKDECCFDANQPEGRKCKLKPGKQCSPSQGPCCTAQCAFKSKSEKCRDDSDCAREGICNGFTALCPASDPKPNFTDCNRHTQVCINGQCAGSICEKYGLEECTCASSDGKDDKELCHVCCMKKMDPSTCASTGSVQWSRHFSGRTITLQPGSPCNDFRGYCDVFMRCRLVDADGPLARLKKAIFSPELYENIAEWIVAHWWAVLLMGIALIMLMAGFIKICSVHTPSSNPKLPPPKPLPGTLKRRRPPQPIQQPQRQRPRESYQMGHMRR
V-ATPase pH: yeast V-ATPase proton transport regulation by pHLuorin | S. cerevisiae, pHLuorin cytosolic pH fluorescence | response, % at 10 µM | AID 504577 | hit rate 0.37% among 350,000; in the data active means response mostly above about 7.3%, no sharp cut-off; inactive means mostly below about 5.4%; further: actives read high
MPTP counter: Rhodamine 123 counter-screen of mitochondrial pore hits; isolated mitochondria, membrane potential, Rhodamine 123 fluorescence; inhibition, % at 10 µM; AID 624504; shares compounds with MPTP block; hit rate 78% among 5,000; in the data active means inhibition above about 22%;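 further: 0% = DMSO vehicle and 100% = positive control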
MPTP abs DR: MPTP inhibition, dose response swelling confirmation. hit rate 58% among 780. AID 651561. IC50, µM. shares compounds with MPTP block. isolated mitochondria swelling, absorbance; in the data active means IC50 below about 20 µM
MPTP counter DR: active in counter-screen for permeability transition pore inhibitors. IC50, µM. shares compounds with MPTP block. AID 651564. isolated mitochondria counterscreen, fluorescence read-out. hit rate 49% among 780; in the data active means IC50 below about 80 µM
* = called active by the depositor; i = inactive; / = no result shown.

SMILES	Hep lipid drop	ADAM17 inh	MPTP block	aDG glyco up	ADAM10 inh	V-ATPase pH	MPTP counter	others
O=[N+]([O-])c1cccc(/C=N\N=C2c3ccccc3-c3ccccc32)c1O	0	-2	104*	0	-8	-2	7
CC(C)(C)OC(=O)NCCc1nnc(SCc2ccc(Cl)cc2Cl)o1	/	4	3	0	10	-5	/
CC1=NOC(=O)/C1=C\c1ccc2c(c1)OCO2	1	0	-8	0	-2	-2	/
COc1ccc(-c2cc3c(=O)n(CC(=O)NCCCN4CCN(Cc5ccccc5)CC4)ncn3n2)cc1	-30	-9	91*	5	-25	-5	51*
CC(C)N=C(NC#N)SCc1ccccc1F	8	-6	-1	0	-1	1	/
CCOC(=O)N1CCN(S(=O)(=O)c2ccc(C(=O)Nc3nc4ccc(F)cc4s3)cc2)CC1	/	0	62*	0	-2	2	1	MPTP abs DR=i;MPTP counter DR=6.3*
Cc1ccc2c(c1)nnn2C1CCN(S(=O)(=O)c2ccc3ccccc3c2)CC1	-3	5	0	0	12	0	/
COc1cc(OC)cc(C(C)c2ccc(C)cc2)c1 (stereo unspecified)	/	-1	/	/	0	/	/
Cc1cc(C)c(NC(=O)c2ccc3c(c2)NC(=O)C(C)S3)c(C)c1 (stereo unspecified)	/	-1	1	0	-2	-4	/
COc1ccc(-c2cc3ccccc3[nH]2)cc1	-4	-16	2	0	-57	-1	/
O=C(Nc1c(F)cc(F)cc1Br)c1cc(-c2ccc(O)cc2)on1	/	6	92*	0	13	-3	23*
CC(C)(C)OC(=O)NCc1cc(F)ccc1/C=C/S(=O)(=O)NC1CCCC1	/	4	/	/	5	/	/
CCOC(=O)/C=C/C(=O)Nc1cc(S(=O)(=O)Nc2ccc(OC)cc2)ccc1N1CCOCC1	/	-2	57*	0	-2	4	70*
CCOC(=O)[C@@]12CN(C(=O)OC(C)(C)C)CC=C1N(Cc1ccc(OC)cc1)C(=O)[C@H]2CC(=O)NCCCN1CCCC1=O	/	-3	/	/	-4	/	/
Cc1c(NC(=O)Nc2ccc(Cl)c(Cl)c2)sc(=S)n1C	/	1	51*	0	1	-2	64*
CNCCC1Sc2ccccc2Oc2ccccc21 (stereo unspecified)	6	-2	61*	0	-3	0	-6	MPTP abs DR=10*;MPTP counter DR=>80
COC(=O)N/N=C/c1cn(Cc2ccccc2Cl)c2ccccc12	-15	6	1	1	11	9	/
Cc1cccc2sc(NC(=O)CSc3nc4ccccc4o3)nc12	21	2	70*	0	4	-5	15	MPTP abs DR=>100;MPTP counter DR=6.1*
N=c1sccn1CC(=O)Nc1cccc(Oc2ccccc2)c1	/	-2	92*	3	7	-2	-1	MPTP abs DR=4.9*;MPTP counter DR=>80
CCOC(=O)c1c(CNCCN(CC)CC)n(C)c2cc(Br)c(OC)cc12	8	-1	74*	4	-5	6	-14	MPTP abs DR=i;MPTP counter DR=>80
Fc1cc(Br)ccc1NC(=S)NCCc1ccccc1	/	1	79*	1	4	5	83*
O=C(Nc1cccc([N+](=O)[O-])c1)NN1CCCCCC1	/	0	94*	0	2	3	82*
COc1ccc(Cl)cc1C(=O)Nc1ccc(CN2CCCCC2)cc1	-4	-2	57*	1	2	-1	-4	MPTP abs DR=7.1*;MPTP counter DR=>80
COc1ccc(CNc2cc(C)nc3ncnn23)c(OC)c1	-56	-3	75*	2	-2	4	34*
O=C(CN1C(=O)C(c2ccc(F)cc2)=NC12CCCC2)Nc1ccc(F)cc1	3	3	60*	0	8	1	53*
SMILES	Hep lipid drop	ADAM17 inh	MPTP block	aDG glyco up	ADAM10 inh	V-ATPase pH	MPTP counter	others
Cc1cc(C)n(CCCNC(=O)c2ccc(S(=O)(=O)NCc3ccco3)cc2)n1	0	-3	2	0	-2	3	/
CCCC(=O)N1CCC[C@]2(CC[C@@H](CCC#N)O2)C1	/	-3	/	/	-6	/	/
C=CCC1(CC=C)CCCN1C(=O)c1cc(COc2ccc(F)c(F)c2)on1	8	0	0	0	4	-1	/
Cn1c(SCC(=O)Nc2ccc(S(=O)(=O)Nc3nccs3)cc2)nc2sc3c(c2c1=O)CCCC3	/	2	/	/	11	/	/
O=[N+]([O-])c1ccc(O)c(Nc2ncnc3ccc(Br)cc23)c1	-3	2	102*	0	-10	-2	85*
COc1cccc(-c2nnc(SCC(=O)OC(C)C)n2-c2ccc(Cl)cc2)c1	/	2	/	/	4	/	/
O=C(Nc1cccc(C(F)(F)F)c1)c1cccnc1NCCc1ccccc1	-36	-28	80*	0	-95	2	70*
CCN(CC)c1ccc(/C=N/N(c2ccccc2)c2ccccc2)c(O)c1	23	-1	97*	-1	0	-1	54*
CCC(C(=O)OCC(=O)Nc1ccc(F)cc1)c1ccccc1 (stereo unspecified)	/	-1	0	0	-9	/	/
CCOC(=O)N1CCC(N(CCOC)C(=O)Nc2ccc(Cl)cc2)CC1	-14	-1	64*	0	6	-1	77*
O=C(N[C@H]1C[C@@H]2O[C@@H](CO)CC[C@@H]2O[C@@H]1CCc1ccc(-c2cccnc2)cc1)c1cccc(F)c1	/	2	/	/	0	/	/
O=C(Nc1cccc([N+](=O)[O-])c1)Nc1cccc([N+](=O)[O-])c1	-9	-4	91*	-1	13	-1	78*
COc1cc(C(Nc2ccccn2)c2ccc3ccc(C)nc3c2O)cc(OC)c1O (stereo unspecified)	/	/	3	0	/	2	/
S=C(NCc1ccc(Cl)cc1)Nc1ccccc1	4	4	65*	0	-1	0	93*
CC[C@@H](C)[C@H](NC(=O)OC(C)(C)C)c1nnc(S(=O)(=O)Cc2cc(C)ccc2C)o1	/	-2	27	0	7	3	/

High-throughput results: PubChem BioAssay, several laboratories
